System: Fibroblast
Assay: Multiplex assay against human fibroblast
Type: toxicity, cell-based
Method in brief: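 At seeding, live cells were stained with Hoechst33342, BioTracker Green Microtubule Cytoskeleton Dye, MitoTracker Red and Annexin V Alexa Fluor 680. After compound addition they were imaged on a CQ1 microscope at 37°C and 5% CO2, and CellPathfinder machine-learning gating sorted them into Hoechst high-intensity objects or normal cells, with normal cells further split into healthy, pyknosed or fragmented nuclei and pyknosed cells into mitotic or apoptotic. Tubulin, mitochondrial-mass and membrane-permeability phenotypes are given as per cents of cells with healthy nuclei.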

[1] = 12 h, 1 µM, compound concentration 1 uM, replicate 1
[2] = 12 h, 1 µM, compound concentration 1 uM, replicate 2
[3] = 12 h, 10 µM, compound concentration 10 uM, replicate 1
[4] = 12 h, 10 µM, compound concentration 10 uM, replicate 2
[5] = 24 h, 1 µM, compound concentration 1 uM, replicate 1
[6] = 24 h, 1 µM, compound concentration 1 uM, replicate 2
[7] = 24 h, 10 µM, compound concentration 10 uM, replicate 1
[8] = 24 h, 10 µM, compound concentration 10 uM, replicate 2

CN1CCN(C(=O)C(C)(C)c2ccc(C(=O)Nc3cn4cc(-c5cc(C(C)(C)C)cc(C(C)(C)C)c5)ccc4n3)cc2)CC1 [T3-CLK-N]
Population Apoptotic (%) [1]: 84%
Population Fragmented Nuclei (%) [1]: 34%
Population Healthy Nuclei (%) [1]: 52%
Population Hoechst High Intensity Objects (%) [1]: 19%
Population Membrane Permeable-Phenotype (%) [1]: 8%
Population Mitochondria Different-Phenotype (%) [1]: 1%
Population Mitotic Cells (%) [1]: 16%
Population Normal (%) [1]: 80%
Population Pyknosed Nuclei (%) [1]: 13%
Population Tubulin-Different-Phenotype (%) [1]: 3%
Total Cell Count [1]: 237
Population Apoptotic (%) [2]: 42%
Population Fragmented Nuclei (%) [2]: 44%
Population Healthy Nuclei (%) [2]: 44%
Population Hoechst High Intensity Objects (%) [2]: 26%
Population Membrane Permeable-Phenotype (%) [2]: 14%
Population Mitochondria Different-Phenotype (%) [2]: 11%
Population Mitotic Cells (%) [2]: 57%
Population Normal (%) [2]: 73%
Population Pyknosed Nuclei (%) [2]: 11%
Population Tubulin-Different-Phenotype (%) [2]: 22%
Total Cell Count [2]: 83
Population Apoptotic (%) [3]: 78%
Population Fragmented Nuclei (%) [3]: 39%
Population Healthy Nuclei (%) [3]: 45%
Population Hoechst High Intensity Objects (%) [3]: 16%
Population Membrane Permeable-Phenotype (%) [3]: 23%
Population Mitochondria Different-Phenotype (%) [3]: 1%
Population Mitotic Cells (%) [3]: 21%
Population Normal (%) [3]: 83%
Population Pyknosed Nuclei (%) [3]: 14%
Population Tubulin-Different-Phenotype (%) [3]: 21%
Total Cell Count [3]: 260
Population Apoptotic (%) [4]: 50%
Population Fragmented Nuclei (%) [4]: 40%
Population Healthy Nuclei (%) [4]: 30%
Population Hoechst High Intensity Objects (%) [4]: 39%
Population Membrane Permeable-Phenotype (%) [4]: 30%
Population Mitochondria Different-Phenotype (%) [4]: 23%
Population Mitotic Cells (%) [4]: 50%
Population Normal (%) [4]: 60%
Population Pyknosed Nuclei (%) [4]: 28%
Population Tubulin-Different-Phenotype (%) [4]: 23%
Total Cell Count [4]: 69
Population Apoptotic (%) [5]: 73%
Population Fragmented Nuclei (%) [5]: 31%
Population Healthy Nuclei (%) [5]: 51%
Population Hoechst High Intensity Objects (%) [5]: 16%
Population Membrane Permeable-Phenotype (%) [5]: 9%
Population Mitochondria Different-Phenotype (%) [5]: 2%
Population Mitotic Cells (%) [5]: 26%
Population Normal (%) [5]: 83%
Population Pyknosed Nuclei (%) [5]: 16%
Population Tubulin-Different-Phenotype (%) [5]: 6%
Total Cell Count [5]: 243
Population Apoptotic (%) [6]: 40%
Population Fragmented Nuclei (%) [6]: 42%
Population Healthy Nuclei (%) [6]: 48%
Population Hoechst High Intensity Objects (%) [6]: 28%
Population Membrane Permeable-Phenotype (%) [6]: 11%
Population Mitochondria Different-Phenotype (%) [6]: 11%
Population Mitotic Cells (%) [6]: 60%
Population Normal (%) [6]: 71%
Population Pyknosed Nuclei (%) [6]: 8%
Population Tubulin-Different-Phenotype (%) [6]: 11%
Total Cell Count [6]: 78
Population Apoptotic (%) [7]: 82%
Population Fragmented Nuclei (%) [7]: 32%
Population Healthy Nuclei (%) [7]: 54%
Population Hoechst High Intensity Objects (%) [7]: 10%
Population Membrane Permeable-Phenotype (%) [7]: 22%
Population Mitochondria Different-Phenotype (%) [7]: 5%
Population Mitotic Cells (%) [7]: 17%
Population Normal (%) [7]: 89%
Population Tubulin-Different-Phenotype (%) [7]: 30%
Total Cell Count [7]: 245
Population Apoptotic (%) [8]: 33%
Population Fragmented Nuclei (%) [8]: 55%
Population Healthy Nuclei (%) [8]: 30%
Population Hoechst High Intensity Objects (%) [8]: 38%
Population Membrane Permeable-Phenotype (%) [8]: 38%
Population Mitochondria Different-Phenotype (%) [8]: 15%
Population Mitotic Cells (%) [8]: 66%
Population Normal (%) [8]: 61%
Population Pyknosed Nuclei (%) [8]: 13%
Population Tubulin-Different-Phenotype (%) [8]: 23%
Total Cell Count [8]: 70
